# CHOP inhibitor: inhibitors of CHOP promoter induction, primary screen, cell-based, unfolded protein response, luciferase reporter; AID 2732, 2010; inhibition, % at 10 µM; 3.8% of 220,000 active; CHO-K1 CHOP-promoter luciferase, tunicamycin-induced, 15-18 h;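 active = compounds that reduced the stress-induced luciferase reporter signal by more than about 70% of percent inhibition, limit read from the data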;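 also: 0% = tunicamycin plus vehicle and 100% = wells without tunicamycin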
# Bfl-1 A1 inh: caspase 3/7 activation in MEF A1-2A-BIM cells, primary screen, A1 inhibitor project, cell-based, luminescence, HTS. Caspase-Glo 3/7 luminescence, 3 h; percent of clofoctol response, vehicle zero. caspase activation, % (test concentration not listed). 0.066% of 330,000 active. AID 2462, 2010;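 active = over half of replicate activation scores above 10%, or exactly half above 10 with the replicate mean above 10; inconclusive = replicate mean below 10 yet half the replicates above 10; inactive = over half of replicates below 10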
# UPR XBP1 act: activators of adaptive XBP1 UPR arm, primary screen, cell-based, CHO-XBP1 luciferase reporter, luminescence, uHTS; IRE1-XBP1 UPR activation; percent of tunicamycin response, DMSO as zero; activation, % at 20 µM; 0.33% of 330,000 active;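 active = versus positive control, 20 µM dose yields 30% or more activation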;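 also: 100% = tunicamycin at 10 µg/mL and 0% = DMSO only wells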
#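 Material: CHO-XBP1 cells stably carrying IRE1-XBP1-driven luciferase reporter / Amount: 1000 cells per well / Compound: 20 µM, 1% DMSO / Times: 6 h treatment, 37 °C / Detection: luciferase luminescence / Measure: % activation of reporter signal versus tunicamycin and DMSO controls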
# UPR CHOP act: activators of apoptotic CHOP UPR arm, primary screen, cell-based, CHO-CHOP luciferase reporter, luminescence, uHTS. UPR activation; percent of tunicamycin response over DMSO baseline. activation, % at 10 µM. 0.34% of 330,000 active. AID 449763, 2010;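 active = at 10 µM dose, activation of 40% or more, normalized to positive control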;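 also: 100% = tunicamycin at 10 µg/mL and 0% = DMSO alone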
#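 measured by = luciferase luminescence | assay system = CHO-CHOP cells, stable luciferase reporter of PERK-eIF2a-CHOP signalling | amount = 500 reporter cells seeded per well | timing = 6 h compound exposure at 37 °C after overnight seeding | controls = positive tunicamycin 10 µg/mL, negative DMSO alone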
# CHOP inh conf: retest of CHOP induction inhibitors, confirmation, cell-based; CHO-CHOP promoter luciferase reporter, tunicamycin-induced, luminescence; inhibition, % at 10 µM; 45% of 2,100 active; shares compounds with CHOP inhibitor;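 active = mean of three repeat readings of reporter signal inhibition above a set limit, cut at about 70% in these data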;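 also: 0% = tunicamycin plus vehicle and 100% = wells lacking tunicamycin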
# UPR CHOP confirm: activators of apoptotic CHOP UPR arm, confirmation, cell-based, CHO-CHOP luciferase reporter, single concentration; shares compounds with UPR CHOP act; CHO-CHOP cells, CHOP-luciferase reporter luminescence; percent of tunicamycin response, DMSO as zero; activation, % at 10 µM; 64% of 1,000 active; AID 463112, 2010; in the data active = activation above about 33%;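 also: 0% = DMSO wells and 100% = tunicamycin 10 µg/mL wells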
# * = called active by the depositor; ? = inconclusive; . = no result given. Shown is part of a subset that was picked to be rich in hits.
SMILES,CHOP inhibitor,Bfl-1 A1 inh,UPR XBP1 act,UPR CHOP act,CHOP inh conf,UPR CHOP confirm
Nc1nnnn1/N=C/C(Br)=C/c1ccccc1,.,?,-3.4,109.2*,90.0*,64.4*
COc1ccc(OC)c(C2C(C(=O)c3ccco3)=C(O)C(=O)N2CC2CCCO2)c1 (stereo not given),.,-0.1,0.5,1.0,.,.
CCN=C1S/C(=C\c2cc(Br)c(O)c(OC)c2)C(=O)N1CC,.,-0.2,9.4,0.4,.,.
CC1=CC(C)(C)Nc2ccc(OC(=O)c3ccco3)cc21,.,0.3,-10.6,-7.6,-232.6,.
O=C(Cc1ccccn1)c1ccc(F)cc1,.,-4.6,0.8,2.0,.,.
CCCCNc1c(-c2ccc(-c3ccc(OC)cc3)c(OC)c2)nc2ccccn12,.,.,-3.6,5.5,.,.
CN(C)c1cccc(C(=O)OCC(=O)NC2CCCC2)c1,.,1.6,-2.5,0.5,.,.
CCOc1cc(/C=C2/C(=O)ON=C2C)ccc1OCc1ccccc1F,98.9*,0.2,16.4,112.0*,111.7*,67.5*
Cc1cc(C)c(S(=O)(=O)/N=C2\C=C(Nc3ccc(C(=O)O)cc3)C(=O)c3ccccc32)c(C)c1,.,-0.1,-9.6,36.2,.,.
COC(=O)c1cc(OC)c(OC)cc1NC(=O)c1ccccc1,15.2,1.0,7.5,1.6,.,.
O=C(CCC(=O)Nc1ccccc1Cl)NNC(=O)Nc1cccc([N+](=O)[O-])c1,.,-0.1,-5.6,0.8,.,.
Cc1ccc(C2=NN(C(=O)CCl)C(c3cccs3)C2)o1 (stereo not given),84.1*,0.9,-4.3,41.4*,.,30.2
CCOC(=O)CCS(=O)(=O)c1nc(-c2ccccc2)cc(C(F)(F)F)n1,.,9.7*,-10.8,72.8*,136.4*,-8.8
Cc1ccc(/C=C/c2nc3ccccc3s2)s1,28.1,-16.0,-5.0,-7.5,.,.
Cc1ccc(-c2nn(-c3ccccc3)cc2C=C2C(=O)CC(C)(C)CC2=O)cc1,98.4*,-0.5,12.6,47.6*,-9.4,206.1*
CC(C)N=c1scc(-c2ccco2)n1/N=C/c1ccc(O)c(O)c1,99.5*,3.4,20.1,159.2*,-17.4,127.0*
CC1=CC(C)(C)Nc2ccc(OC(=O)CN3C(=O)CCC3=O)cc21,-260.6,0.0,-4.4,86.8*,.,92.0*
CC(=O)NCc1ccc(C(=O)CCl)s1,107.8*,1.6,-8.6,63.7*,107.4*,-4.9
O=C(Cn1cc(/C=C\[N+](=O)[O-])c2ccccc21)Nc1ccccc1,-30.6,-0.2,10.9,60.6*,.,115.5*
N#C/C(=C/c1ccc(N2CCCCCC2)o1)c1ccc(F)cc1,.,1.6,0.4,98.4*,.,21.9
Cc1cc(C)c(C(CC(=O)c2cccs2)C(C#N)C#N)c(C)c1 (stereo not given),103.5*,0.5,-0.6,46.9*,57.8,95.2*
COc1ccc(-c2noc(-c3ccc(Br)o3)n2)cc1,-0.7,-1.7,2.0,5.2,.,.
COc1cccc(C(=O)NNC(=O)c2ccc3ccccc3c2O)c1,.,-0.9,-3.9,0.2,.,.
Cc1ccc(-c2nc3ncccc3o2)cc1NC(=O)c1ccc([N+](=O)[O-])o1,.,0.0,-0.4,8.9,.,.
O=C(Cc1ccsc1)NCC(=O)Nc1ccc(F)c(F)c1,.,-0.3,-3.2,3.0,.,.
SMILES,CHOP inhibitor,Bfl-1 A1 inh,UPR XBP1 act,UPR CHOP act,CHOP inh conf,UPR CHOP confirm
CC(C)(C)C1=CC(=O)C(=O)C(C(C)(C)C)=C1,103.9*,30.9*,0.2,144.3*,-178.4,326.4*
N#Cc1ccccc1Cn1cc(/C=C/[N+](=O)[O-])c2ccccc21,-20.4,0.5,1.1,85.4*,.,5.2
COc1ccc(-c2cc(C(F)(F)F)nc(S(C)(=O)=O)n2)cc1,106.1*,0.2,2.3,43.1*,-138.7,8.8
COc1ccc(CCNC(=O)c2cc(C(=O)c3cc(Cl)ccc3O)cn(CCc3ccc(OC)cc3)c2=O)cc1,6.8,0.3,3.1,20.0,.,.
COc1cc(/C=N/NC(N)=S)cc(Br)c1OCc1ccccc1F,32.1,2.5,25.7,51.5*,.,11.6
Cc1ccc(Cl)cc1N(CC(=O)NC1CCCC1)C(=O)c1csnn1,.,0.0,4.7,0.6,.,.
O=[N+]([O-])c1cc(-c2ncccn2)c([N+](=O)[O-])s1,108.8*,0.7,-5.0,72.7*,-111.7,163.8*
COc1cccc(-c2c(-c3cc(OC)cc(OC)c3)n(C)c3ccc(-c4cccc5[nH]ccc45)cc23)c1,.,-0.5,-2.9,2.0,.,.
COc1ccc(OC)c2sc(N(CCN(C)C)C(=O)/C=C/c3cccs3)nc12,.,-0.5,6.6,67.2*,.,11.2
CCOc1cc(/C=C2/C(=O)ON=C2C)ccc1OCc1ccccc1,105.1*,0.4,3.0,58.1*,-16.2,4.8
O=c1cc(-c2ccc(Cl)cc2)oc(=O)[nH]1,6.8,?,-5.4,2.0,.,.
Cc1cc(N/N=C/c2cccc(Cl)c2)nc(-n2nc(C)cc2C)n1,-28.8,0.0,5.9,50.5*,.,6.7
Clc1nc2c(-c3ccccc3)nnn2c2ccccc12,100.8*,-5.1,0.0,60.1*,-79.6,31.8
COc1ccccc1NC(=O)CN1CCN(CC(=O)Nc2ccc(C)c(F)c2)CC1,.,0.1,0.1,1.9,.,.
CCOC(=O)c1cccc(NC(=O)c2ccc(-n3cnnn3)cc2)c1,.,-0.1,-0.1,-0.1,.,.
Cc1cccc(N2CCc3c2nc2ccc(Br)cc2c3N)c1,28.8,-0.3,1.5,1.1,.,.
FC(F)(F)c1nnc(-c2ccccc2)nc1Oc1ccc(Cl)cc1Cl,-61.3,-0.3,-4.1,2.8,.,.
O=C(N[C@@H](Cc1ccccc1)C(=O)OCc1ccccc1)c1ccco1,.,-0.4,-1.2,2.2,.,.
Cn1nc([N+](=O)[O-])c(C(C#N)c2ccccn2)c(Cl)c1=O (stereo not given),102.8*,0.1,-4.2,73.2*,49.3,49.0*
FC(F)(F)c1nnc(-c2ccccc2)nc1Sc1ccccc1,108.8*,-0.2,22.4,200.8*,-154.7,58.6*
COc1ccccc1C(=O)NCCC(=O)Nc1cccc(S(=O)(=O)N2CCCC2)c1,.,-0.5,-0.8,0.5,.,.
